Test results taken from ChEMBL document CHEMBL5724801, “EUbOPEN Chemogenomics Library - Multiplex” (2024).
Several values for one entry are separate records, joined by “and”; a condition that tells them apart may be missing. Equal values may be shown once.

Tested on: Fibroblast
Assay: Multiplex assay against human fibroblast
Format: toxicity, cell-based
Method in brief: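 Live cells carried four stains from seeding: Hoechst33342, BioTracker Green Microtubule Cytoskeleton Dye, MitoTracker Red and Annexin V Alexa Fluor 680. They were imaged on a CQ1 microscope at 37°C and 5% CO2 after compound addition. Using CellPathfinder machine-learning gating, cells were split into Hoechst high-intensity objects or normal cells, normal cells into healthy, pyknosed or fragmented nuclei, and pyknosed cells into mitotic or apoptotic; tubulin, mitochondrial-mass and membrane-permeability phenotypes are per cents of healthy-nucleus cells.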

[1] = 12 h, 1 µM, compound concentration 1 uM
[2] = 12 h, 10 µM, compound concentration 10 uM
[3] = 24 h, 1 µM, compound concentration 1 uM
[4] = 24 h, 10 µM, compound concentration 10 uM
[5] = 48 h, 1 µM, compound concentration 1 uM
[6] = 48 h, 10 µM, compound concentration 10 uM

O=C1NC(NC23CC4CC(CC(C4)C2)C3)=N/C1=C\c1ccc2ncsc2c1
Population Apoptotic (%) [1]: 51.97% and 44.44% | Population Fragmented Nuclei (%) [1]: 23.55% and 19.79% | Population Healthy Nuclei (%) [1]: 57.53% and 66.62% | Population Hoechst High Intensity Objects (%) [1]: 0% | Population Membrane Permeable-Phenotype (%) [1]: 1.3% and 2.27% | Population Mitochondria Different-Phenotype (%) [1]: 3.63% and 2.49% | Population Mitotic Cells (%) [1]: 48.03% and 55.56% | Population Normal (%) [1]: 100% | Population Pyknosed Nuclei (%) [1]: 18.93% and 13.6% | Population Tubulin-Different-Phenotype (%) [1]: 8.81% and 11.79% | Total Cell Count [1]: 671 and 662 | Population Apoptotic (%) [2]: 45.21% and 45.31% | Population Fragmented Nuclei (%) [2]: 36.23% and 36.1% | Population Healthy Nuclei (%) [2]: 32.66% and 30.01% | Population Hoechst High Intensity Objects (%) [2]: 28.04% and 33.79% | Population Membrane Permeable-Phenotype (%) [2]: 0.36% and 0.46% | Population Mitochondria Different-Phenotype (%) [2]: 0% | Population Mitotic Cells (%) [2]: 54.79% and 54.69% | Population Normal (%) [2]: 71.96% and 66.21% | Population Pyknosed Nuclei (%) [2]: 31.11% and 33.89% | Population Tubulin-Different-Phenotype (%) [2]: 0.73% and 7.37% | Total Cell Count [2]: 1166 and 1092 | Population Apoptotic (%) [3]: 49.15% and 52.44% | Population Fragmented Nuclei (%) [3]: 25.03% and 19.5% | Population Healthy Nuclei (%) [3]: 59% and 67.8% | Population Hoechst High Intensity Objects (%) [3]: 0% and 0.15% | Population Membrane Permeable-Phenotype (%) [3]: 2.52% and 1.37% | Population Mitochondria Different-Phenotype (%) [3]: 0.92% and 0.91% | Population Mitotic Cells (%) [3]: 50.85% and 47.56% | Population Normal (%) [3]: 100% and 99.85% | Population Pyknosed Nuclei (%) [3]: 15.97% and 12.69% | Population Tubulin-Different-Phenotype (%) [3]: 12.84% and 17.12% | Total Cell Count [3]: 739 and 647 | Population Apoptotic (%) [4]: 48.2% and 49.02% | Population Fragmented Nuclei (%) [4]: 28.62% and 33.38% | Population Healthy Nuclei (%) [4]: 37.8% and 32.44% | Population Hoechst High Intensity Objects (%) [4]: 27.11% and 32.18% | Population Membrane Permeable-Phenotype (%) [4]: 0.64% and 0.41% | Population Mitochondria Different-Phenotype (%) [4]: 0.32% and 0% | Population Mitotic Cells (%) [4]: 51.8% and 50.98% | Population Normal (%) [4]: 72.89% and 67.82% | Population Pyknosed Nuclei (%) [4]: 33.57% and 34.18% | Population Tubulin-Different-Phenotype (%) [4]: 1.6% and 2.89% | Total Cell Count [4]: 1136 and 1100 | Population Apoptotic (%) [5]: 58.9% and 52.22% | Population Fragmented Nuclei (%) [5]: 13.24% and 13.94% | Population Healthy Nuclei (%) [5]: 69.8% and 71.47% | Population Hoechst High Intensity Objects (%) [5]: 0% | Population Membrane Permeable-Phenotype (%) [5]: 1.5% and 2.72% | Population Mitochondria Different-Phenotype (%) [5]: 1.5% and 0.91% | Population Mitotic Cells (%) [5]: 41.1% and 47.78% | Population Normal (%) [5]: 100% | Population Pyknosed Nuclei (%) [5]: 16.96% and 14.59% | Population Tubulin-Different-Phenotype (%) [5]: 20.97% and 31.75% | Total Cell Count [5]: 861 and 617 | Population Apoptotic (%) [6]: 50.75% and 49.7% | Population Fragmented Nuclei (%) [6]: 29.22% and 30.74% | Population Healthy Nuclei (%) [6]: 35.44% and 26.72% | Population Hoechst High Intensity Objects (%) [6]: 25.71% and 37.77% | Population Membrane Permeable-Phenotype (%) [6]: 0.6% and 0.49% | Population Mitochondria Different-Phenotype (%) [6]: 0.6% and 0% | Population Mitotic Cells (%) [6]: 49.25% and 50.3% | Population Normal (%) [6]: 74.29% and 62.23% | Population Pyknosed Nuclei (%) [6]: 35.34% and 42.54% | Population Tubulin-Different-Phenotype (%) [6]: 1.19% and 2.91% | Total Cell Count [6]: 1276 and 1239

CC[C@@H](C)Nc1nc(C)nc2c(-c3ccc(OC)nc3C)c(C)nn12 [PEXACERFONT]
Population Apoptotic (%) [1]: 40% and 25% | Population Fragmented Nuclei (%) [1]: 12% and 32% | Population Healthy Nuclei (%) [1]: 66% and 44% | Population Hoechst High Intensity Objects (%) [1]: 1% and 2% | Population Mitochondria Different-Phenotype (%) [1]: 4% | Population Mitotic Cells (%) [1]: 60% and 75% | Population Normal (%) [1]: 98% and 97% | Population Pyknosed Nuclei (%) [1]: 20% and 24% | Population Tubulin-Different-Phenotype (%) [1]: 35% and 65% | Total Cell Count [1]: 147 and 103 | Population Apoptotic (%) [2]: 43% and 38% | Population Fragmented Nuclei (%) [2]: 15% and 21% | Population Healthy Nuclei (%) [2]: 55% and 40% | Population Hoechst High Intensity Objects (%) [2]: 2% and 8% | Population Membrane Permeable-Phenotype (%) [2]: 0% and 7% | Population Mitochondria Different-Phenotype (%) [2]: 19% and 9% | Population Mitotic Cells (%) [2]: 56% and 61% | Population Normal (%) [2]: 97% and 91% | Population Pyknosed Nuclei (%) [2]: 29% and 38% | Population Tubulin-Different-Phenotype (%) [2]: 62% and 68% | Total Cell Count [2]: 143 and 147 | Population Apoptotic (%) [3]: 52% and 47% | Population Fragmented Nuclei (%) [3]: 16% and 35% | Population Healthy Nuclei (%) [3]: 70% and 42% | Population Hoechst High Intensity Objects (%) [3]: 1% and 3% | Population Membrane Permeable-Phenotype (%) [3]: 0% and 20% | Population Mitochondria Different-Phenotype (%) [3]: 3% and 2% | Population Mitotic Cells (%) [3]: 47% and 52% | Population Normal (%) [3]: 98% and 96% | Population Pyknosed Nuclei (%) [3]: 13% and 22% | Population Tubulin-Different-Phenotype (%) [3]: 38% and 61% | Total Cell Count [3]: 157 and 108 | Population Apoptotic (%) [4]: 37% and 38% | Population Fragmented Nuclei (%) [4]: 16% and 18% | Population Healthy Nuclei (%) [4]: 56% and 47% | Population Hoechst High Intensity Objects (%) [4]: 1% and 7% | Population Mitochondria Different-Phenotype (%) [4]: 10% and 6% | Population Mitotic Cells (%) [4]: 62% and 61% | Population Normal (%) [4]: 98% and 92% | Population Pyknosed Nuclei (%) [4]: 27% and 33% | Population Tubulin-Different-Phenotype (%) [4]: 68% and 76% | Total Cell Count [4]: 139 and 143 | Population Apoptotic (%) [5]: 54% and 25% | Population Fragmented Nuclei (%) [5]: 15% and 40% | Population Healthy Nuclei (%) [5]: 69% and 45% | Population Hoechst High Intensity Objects (%) [5]: 8% and 1% | Population Mitochondria Different-Phenotype (%) [5]: 0% and 4% | Population Mitotic Cells (%) [5]: 45% and 75% | Population Normal (%) [5]: 91% and 98% | Population Pyknosed Nuclei (%) [5]: 15% and 14% | Population Tubulin-Different-Phenotype (%) [5]: 30% and 52% | Total Cell Count [5]: 160 and 113 | Population Apoptotic (%) [6]: 87% and 52% | Population Fragmented Nuclei (%) [6]: 23% and 32% | Population Healthy Nuclei (%) [6]: 53% and 50% | Population Hoechst High Intensity Objects (%) [6]: 3% and 4% | Population Membrane Permeable-Phenotype (%) [6]: 0% and 12% | Population Mitochondria Different-Phenotype (%) [6]: 14% and 9% | Population Normal (%) [6]: 96% and 95% | Population Pyknosed Nuclei (%) [6]: 22% and 16% | Population Tubulin-Different-Phenotype (%) [6]: 62% and 76% | Total Cell Count [6]: 144 and 134
